Experimental data from different studies.
Compare with care: the assays were run in different laboratories.

Structure (SMILES) | host | medium | route | dose | notes | half-life [min]
Cc1cc(Nc2ccc(S(F)(F)(F)(F)F)cc2)n2ncnc2n1 | male Swiss mouse | plasma | oral | 100 mg/kg | single dose | 840
CNC(=O)c1cc(OC)cc2c(N3CCc4c(cc(Cn5ccnc5)cc4-c4cn(C)nc4C(F)(F)F)C3=O)ccnc12 | male CD-1 mouse | plasma | intravenous | 3 mg/kg |  | 66
C=CC(=O)N1C[C@H](n2c(C#CC3CC3)c(C(=O)N[C@H](C)c3ccccc3)c3c(N)ncnc32)C[C@@H]1C | male nude mouse | plasma | oral | 6.25 mg/kg | single dose | 129
Cc1ccc2cncc(N3CCc4c(cc(Cn5ccnc5)cc4-c4cn(C)nc4C(F)(F)F)C3=O)c2c1 | male CD-1 mouse | plasma | oral | 10 mg/kg |  | 66
COc1nc(-c2cc(C)c(N[C@@H](C)c3cc(F)cc(F)c3)nn2)ccc1-n1cnc(C)c1 | male CD-1 mouse | plasma | oral | 5 mg/kg | single dose | 426
CC=Cc1ccc(O)c(OC)c1 | mouse | brain | intranasal | 100 mg/kg |  | 17.6
COc1cc(OC)c2nccc(N3CCc4c(cc(Cn5ccnc5)cc4-c4cn(C)nc4C(F)(F)F)C3=O)c2c1 | male CD-1 mouse | plasma | oral | 50 mg/kg |  | 42
CCc1ccc(Cc2cc([C@@H]3O[C@H](CO)[C@@H](O)[C@H](O)[C@H]3O)cc3c2CCC3)cc1 | male C57BL/6 mouse | plasma | intravenous | 1 mg/kg |  | 174
COC(=O)CN(CCCc1ccccc1)CC(=O)N[C@@H](Cc1c[nH]cn1)c1nc(C)no1 | male C57BL/6 mouse | plasma | intraperitoneal | 30 mg/kg |  | 6
COc1ccc2nccc(N3CCc4c(cc(Cn5ccnc5)cc4-c4cn(C)nc4C(F)(F)F)C3=O)c2c1 | male CD-1 mouse | plasma | oral | 10 mg/kg |  | 72
CC(C)(C)c1ccc(O)c(CN(Cc2cc(C(C)(C)C)ccc2O)C2CCC(NC(N)=O)CC2)c1 (centres unmarked) | male C57BL/6 mouse | plasma | oral | 10 mg/kg | single dose | 162
COc1nc(-c2cc(C)c(N[C@@H](C)c3ccc(F)cc3)nn2)ccc1-n1cnc(C)c1 | male CD-1 mouse | plasma | intravenous | 1 mg/kg | single dose | 176
OC[C@H]1O[C@@H](c2ccc(Cl)c(Cc3ccc(O[C@H]4CCOC4)cc3)c2)[C@H](O)[C@@H](O)[C@@H]1O | CD-1 mouse | plasma | oral | 10 mg/kg |  | 30
CC[C@H](C)[C@@H]1NC(=O)[C@@](C)(NC(=O)[C@H](CCCNC(=N)N)NC(=O)[C@H](CC(C)C)NC(=O)[C@@H](NC(=O)[C@H](CCC(N)=O)NC(=O)[C@H](CC(C)C)NC(C)=O)[C@@H](C)O)CCCC=CCCC[C@@](C)(C(=O)N[C@@H](CC(C)C)C(=O)N[C@@H](Cc2ccc3ccccc3c2)C(N)=O)NC(=O)[C@H](CCCNC(=N)N)NC(=O)[C@H](CCC(N)=O)NC1=O | male BALB/c mouse | plasma | intravenous | 15 mg/kg |  | 108
CCc1cc(OC)c2nccc(N3CCc4c(cc(Cn5ccnc5)cc4-c4cn(C)nc4C(F)(F)F)C3=O)c2c1 | male CD-1 mouse | plasma | oral | 50 mg/kg |  | 66
CC(C)c1cnn2c(NCc3ccccc3)cc(NC[C@H]3CCNC[C@@H]3O)nc12 | male CD-1 mouse | plasma | intravenous | 10 mg/kg |  | 114

Structure (SMILES) | host | medium | route | dose | notes | half-life [min]
COc1ccc(NC(=O)N2CCCCN3[C@H](COCCC(=O)O)[C@H](c4ccc(C#Cc5ccccc5)cc4)[C@@H]3C2)cc1 | mouse | plasma | intravenous |  |  | 120
CN1CCC[C@H](CN2c3ccccc3Sc3ccccc32)C1.Cl | mouse | plasma | oral | 64 mg/kg | single dose | 262
C=C(C[C@H](N)C(=O)O)C(=O)NCc1ccc(F)cc1 | male CD-1 mouse | plasma | intravenous | 2.5 mg/kg |  | 48
CCNc1nc2c(c(N3CC(=O)Nc4cc(OC)ccc43)n1)CCC2 | female C57BL/6 mouse | plasma | intravenous | 4 mg/kg | single dose | 30.6
Cc1cc(NC(=O)c2cccc3cc(-c4cccc5[nH]nc(N)c45)ccc23)ccc1F | male CD-1 mouse | brain | oral | 10 mg/kg |  | 124
C[C@H]1CCCN1Cc1nc2cc(NC(=O)c3ccc4c(cnn4C)c3)ccc2[nH]1 | female BALB/c mouse | plasma | oral | 100 mg/kg |  | 49.8
O=C(NCCN1CCCC1)c1cc(-c2ccc(CN3CCOCC3)cc2)nc2ccc(F)cc12 | female NMRI mouse | blood | oral | 3 mg/kg |  | 1140
CCc1cc(C(=O)NC)c2nccc(N3CCc4c(cc(Cn5ccnc5)cc4-c4cn(C)nc4C(F)(F)F)C3=O)c2c1 | male CD-1 mouse | plasma | oral | 50 mg/kg |  | 90
Oc1nc2nonc2cc1Nc1ccc(OC(F)(F)F)cc1C(F)(F)F | male C57BL/6 mouse | plasma | oral | 10 mg/kg |  | > 900
Cn1cnc2c(F)c(Nc3ccc(Br)cc3Cl)c(C(=O)NOCCO)cc21 | nude mouse | tumour | oral | 10 mg/kg | single dose, tumour-bearing | 222
COc1ccc2c3c1O[C@H]1C[C@@H](OC(=O)c4ccccc4)C=C[C@@]31CCN(C)C2 | mouse | blood | intravenous | 3 mg/kg |  | 28.8
Cc1nc(NC2Cc3cc(F)c(F)cc3C2)c2c(C)noc2n1 | male Swiss mouse | plasma | oral | 20 mg/kg |  | 54
CC(C)Oc1c(NC(=O)c2ccc(NC(=O)[C@H](CC(N)=O)NC(=O)c3ccc(NC(=O)c4ccc(C#N)cc4)cc3)cc2)ccc(C(=O)Nc2ccc(C(=O)O)cc2)c1O | male CD-1 mouse | plasma | subcutaneous | 5 mg/kg | single dose | 99
COc1ccc(C(O)COc2ccc(-c3csc(-c4ccc(OCC(O)c5ccc(OC)c(OC)c5)cc4)n3)cc2)cc1OC (centres unmarked) | C57BL/6 mouse | plasma | oral | 75 mg/kg |  | 246
O=C(Nc1ccc(C(F)(F)F)cc1)N1CCC(Cc2cccc(Oc3ccc(C(F)(F)F)cn3)c2)CC1 | male Swiss mouse | blood | oral | 1 mg/kg |  | 306
Cc1nc(-c2cnc(NC(C)C)n(C)c2=O)ccc1Oc1ccnc(-c2cnn(C)c2)c1 | female mouse | plasma | oral | 30 mg/kg | single dose | 921
